Test results taken from ChEMBL document CHEMBL1649374 (Eur J Med Chem, 2011).
Calls of active or inactive are those of the source. The rule behind the calls is not given here.

What was measured:
Dipeptidyl peptidase 4 = Dipeptidyl peptidase 4 (Homo sapiens, UniProt P27487); assay: Inhibition of DPP4 after 20 mins by fluorescence assay
[1] = target: Voltage-gated inwardly rectifying potassium channel KCNH2 (Homo sapiens, UniProt Q12809); assay: Inhibition of human ERG expressed in HEK293 cells after 3 hrs by nonradioactive rubidium efflux assay; assay type: cell-based; conditions: hek293, 3 h
Dipeptidyl peptidase 9 = Dipeptidyl peptidase 9 (Homo sapiens, UniProt Q86TI2); assay: Inhibition of DPP9 after 20 mins by fluorescence assay
How it was run: (§1)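 Enzyme and inhibitor were preincubated for 10 min at room temperature in 50 mM Tris pH 7.5 with 0.1% BSA. The reaction was started with Gly-Pro-AMC and run for 20 min at room temperature. IC50 is the mean of three separate experiments, from curve fitting.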

Dipeptidyl peptidase 8 = Dipeptidyl peptidase 8 (Homo sapiens, UniProt Q6V1X1); assay: Inhibition of DPP8 after 20 mins by fluorescence assay; how it was run: as §1
[2] = Cmax in Sprague-Dawley rat at 10 mg/kg, iv; assay type: ADME, organism-based; parameters: dose 10 mg/kg, route intravenous; conditions: in vivo
[3] = AUC (0 to t) in Sprague-Dawley rat at 10 mg/kg, iv; assay type: ADME, organism-based; parameters: dose 10 mg/kg, route intravenous; conditions: plasma
[4] = Mean residence time in Beagle dog at 10 mg/kg, iv; assay type: ADME, organism-based, Canis lupus familiaris; parameters: dose 10 mg/kg, route intravenous; conditions: in vivo
Mus musculus [5] = assay: Antidiabetic activity in ICR mouse assessed as reduction of serum DPP4 activity at 3 mg/kg, po; assay type: functional, organism-based; parameters: dose 3 mg/kg
How it was run: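 Compound was given orally at 3 mg/kg, or vehicle, with n = 5 per group. Serum was mixed with 80 mM MgCl2 for 5 min at room temperature, then 0.1 mM Gly-Pro-AMC and buffer were added. Fluorescence (ex 380 nm, em 460 nm) was read every 3 min over 18 min, and serum DPP-IV specific activity was calculated from these reads.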

[6] = Mean residence time in Sprague-Dawley rat at 20 mg/kg, po; assay type: ADME, organism-based; parameters: dose 20 mg/kg, route oral; conditions: in vivo
[7] = Tmax in Sprague-Dawley rat at 10 mg/kg, iv; assay type: ADME, organism-based; parameters: dose 10 mg/kg, route intravenous; conditions: in vivo
Mus musculus [8] = assay: Antidiabetic activity in C57BL/6J mouse high-fat diet model assessed as reduction in glucose AUC (0 to 120) at 3 mg/kg, po pretreated 30 mins before glucose challenge measured by oral glucose tolerance test; assay type: functional, organism-based; parameters: dose 3 mg/kg
[9] = Mean residence time in Beagle dog at 20 mg/kg, po; assay type: ADME, organism-based, Canis lupus familiaris; parameters: dose 20 mg/kg, route oral; conditions: in vivo
Rattus norvegicus = assay: AUC (0 to t) in Sprague-Dawley rat at 20 mg/kg, po; assay type: ADME, organism-based, Plasma; parameters: dose 20 mg/kg, route oral; conditions: in vivo
[10] = Plasma clearance in Beagle dog at 10 mg/kg, iv; assay type: ADME, organism-based, Canis lupus familiaris; parameters: dose 10 mg/kg, route intravenous
[11] = Cmax in Beagle dog at 10 mg/kg, iv; assay type: ADME, organism-based, Canis lupus familiaris; parameters: dose 10 mg/kg, route intravenous; conditions: in vivo
[12] = AUC (0 to t) in Beagle dog at 20 mg/kg, po; assay type: ADME, organism-based, Canis lupus familiaris; parameters: dose 20 mg/kg, route oral; conditions: plasma
[13] = Half life in Beagle dog at 20 mg/kg, po; assay type: ADME, organism-based, Canis lupus familiaris; parameters: dose 20 mg/kg, route oral; conditions: in vivo
[14] = Cmax in Beagle dog at 20 mg/kg, po; assay type: ADME, organism-based, Canis lupus familiaris; parameters: dose 20 mg/kg, route oral; conditions: in vivo
[15] = Plasma clearance in Beagle dog at 20 mg/kg, po; assay type: ADME, organism-based, Canis lupus familiaris; parameters: dose 20 mg/kg, route oral
[16] = Mean residence time in Sprague-Dawley rat at 10 mg/kg, iv; assay type: ADME, organism-based; parameters: dose 10 mg/kg, route intravenous; conditions: in vivo
[17] = Half life in Sprague-Dawley rat at 20 mg/kg, po; assay type: ADME, organism-based; parameters: dose 20 mg/kg, route oral; conditions: in vivo
[18] = Tmax in Beagle dog at 20 mg/kg, po; assay type: ADME, organism-based, Canis lupus familiaris; parameters: dose 20 mg/kg, route oral; conditions: in vivo
[19] = Half life in Sprague-Dawley rat at 10 mg/kg, iv; assay type: ADME, organism-based; parameters: dose 10 mg/kg, route intravenous; conditions: in vivo
[20] = Oral bioavailability in Beagle dog at 20 mg/kg; assay type: ADME, organism-based, Canis lupus familiaris; conditions: in vivo
[21] = Plasma clearance in Sprague-Dawley rat at 10 mg/kg, iv; assay type: ADME, organism-based; parameters: dose 10 mg/kg, route intravenous
[22] = Tmax in Sprague-Dawley rat at 20 mg/kg, po; assay type: ADME, organism-based; parameters: dose 20 mg/kg, route oral; conditions: in vivo
[23] = Oral bioavailability in Sprague-Dawley rat at 20 mg/kg; assay type: ADME, organism-based; conditions: in vivo
[24] = Half life in Beagle dog at 10 mg/kg, iv; assay type: ADME, organism-based, Canis lupus familiaris; parameters: dose 10 mg/kg, route intravenous; conditions: in vivo
[25] = Cmax in Sprague-Dawley rat at 20 mg/kg, po; assay type: ADME, organism-based; parameters: dose 20 mg/kg, route oral; conditions: in vivo
[26] = AUC (0 to t) in Beagle dog at 10 mg/kg, iv; assay type: ADME, organism-based, Canis lupus familiaris; parameters: dose 10 mg/kg, route intravenous; conditions: plasma
[27] = Tmax in Beagle dog at 10 mg/kg, iv; assay type: ADME, organism-based, Canis lupus familiaris; parameters: dose 10 mg/kg, route intravenous; conditions: in vivo

Sequence of Dipeptidyl peptidase 8 (Q6V1X1 whole entry): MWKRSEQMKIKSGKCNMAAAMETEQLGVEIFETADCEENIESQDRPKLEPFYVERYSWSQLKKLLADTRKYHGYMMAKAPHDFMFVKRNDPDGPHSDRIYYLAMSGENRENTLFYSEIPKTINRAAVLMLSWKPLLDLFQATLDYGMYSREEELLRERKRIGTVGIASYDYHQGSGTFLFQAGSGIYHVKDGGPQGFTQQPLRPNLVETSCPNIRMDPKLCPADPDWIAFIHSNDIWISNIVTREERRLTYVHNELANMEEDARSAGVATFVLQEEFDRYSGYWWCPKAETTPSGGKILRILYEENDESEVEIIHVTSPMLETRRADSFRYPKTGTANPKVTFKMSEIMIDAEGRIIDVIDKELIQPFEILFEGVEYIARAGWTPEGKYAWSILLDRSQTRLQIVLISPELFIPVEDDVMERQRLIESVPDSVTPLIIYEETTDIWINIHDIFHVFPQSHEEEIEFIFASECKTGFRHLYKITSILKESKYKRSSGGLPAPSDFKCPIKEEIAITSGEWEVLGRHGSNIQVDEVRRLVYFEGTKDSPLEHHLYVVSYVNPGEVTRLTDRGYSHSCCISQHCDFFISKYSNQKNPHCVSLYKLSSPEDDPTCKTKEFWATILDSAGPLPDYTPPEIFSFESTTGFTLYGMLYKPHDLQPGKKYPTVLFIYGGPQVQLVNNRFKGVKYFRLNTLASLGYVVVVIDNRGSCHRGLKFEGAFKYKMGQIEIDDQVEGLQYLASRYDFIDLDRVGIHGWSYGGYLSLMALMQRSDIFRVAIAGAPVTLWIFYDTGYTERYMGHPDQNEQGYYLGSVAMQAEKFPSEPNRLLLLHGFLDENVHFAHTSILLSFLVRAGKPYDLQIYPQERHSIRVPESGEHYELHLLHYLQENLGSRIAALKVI
Sequence of Dipeptidyl peptidase 9 (Q86TI2 whole entry): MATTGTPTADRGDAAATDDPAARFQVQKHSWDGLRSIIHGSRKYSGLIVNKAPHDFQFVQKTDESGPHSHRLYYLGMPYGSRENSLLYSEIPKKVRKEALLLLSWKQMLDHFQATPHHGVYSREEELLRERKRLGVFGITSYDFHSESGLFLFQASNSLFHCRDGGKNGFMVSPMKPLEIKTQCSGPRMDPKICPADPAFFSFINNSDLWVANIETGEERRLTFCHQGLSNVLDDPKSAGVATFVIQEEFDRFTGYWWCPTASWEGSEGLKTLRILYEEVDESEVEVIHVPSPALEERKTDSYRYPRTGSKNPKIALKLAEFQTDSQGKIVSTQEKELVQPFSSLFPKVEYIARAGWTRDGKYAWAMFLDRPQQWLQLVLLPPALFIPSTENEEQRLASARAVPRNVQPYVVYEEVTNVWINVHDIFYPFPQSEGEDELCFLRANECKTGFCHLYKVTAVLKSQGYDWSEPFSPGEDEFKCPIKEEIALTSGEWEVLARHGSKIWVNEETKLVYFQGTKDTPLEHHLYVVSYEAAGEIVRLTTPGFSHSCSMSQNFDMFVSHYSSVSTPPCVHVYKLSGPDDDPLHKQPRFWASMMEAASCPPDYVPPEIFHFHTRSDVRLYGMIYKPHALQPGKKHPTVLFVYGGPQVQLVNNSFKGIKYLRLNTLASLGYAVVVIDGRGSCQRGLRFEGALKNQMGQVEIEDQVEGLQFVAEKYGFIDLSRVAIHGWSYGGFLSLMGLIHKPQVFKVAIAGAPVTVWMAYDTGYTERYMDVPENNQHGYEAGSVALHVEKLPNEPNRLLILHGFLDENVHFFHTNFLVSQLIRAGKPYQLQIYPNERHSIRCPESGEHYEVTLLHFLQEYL
Sequence of Dipeptidyl peptidase 4 (P27487 whole entry): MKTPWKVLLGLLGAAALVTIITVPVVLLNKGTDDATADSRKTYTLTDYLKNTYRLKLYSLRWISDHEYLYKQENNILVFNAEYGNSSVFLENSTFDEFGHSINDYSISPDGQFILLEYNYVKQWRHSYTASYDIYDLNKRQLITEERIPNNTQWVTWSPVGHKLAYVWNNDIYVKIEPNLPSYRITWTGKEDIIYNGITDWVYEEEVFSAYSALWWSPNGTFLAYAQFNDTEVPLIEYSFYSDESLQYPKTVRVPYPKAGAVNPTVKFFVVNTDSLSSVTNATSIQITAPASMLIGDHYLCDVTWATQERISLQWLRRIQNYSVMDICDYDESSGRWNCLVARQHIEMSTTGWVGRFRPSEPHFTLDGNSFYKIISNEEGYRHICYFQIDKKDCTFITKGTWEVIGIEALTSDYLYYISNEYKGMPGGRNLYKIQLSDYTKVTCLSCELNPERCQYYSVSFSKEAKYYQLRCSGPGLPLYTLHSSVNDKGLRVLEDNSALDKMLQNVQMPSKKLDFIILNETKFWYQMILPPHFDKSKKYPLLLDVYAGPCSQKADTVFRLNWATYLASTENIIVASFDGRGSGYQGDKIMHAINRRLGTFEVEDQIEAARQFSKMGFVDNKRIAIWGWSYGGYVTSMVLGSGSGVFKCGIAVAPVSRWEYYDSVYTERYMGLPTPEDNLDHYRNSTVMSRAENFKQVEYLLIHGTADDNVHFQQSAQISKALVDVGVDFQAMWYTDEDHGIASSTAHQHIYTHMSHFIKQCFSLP
Sequence of Voltage-gated inwardly rectifying potassium channel KCNH2 (Q12809 whole entry): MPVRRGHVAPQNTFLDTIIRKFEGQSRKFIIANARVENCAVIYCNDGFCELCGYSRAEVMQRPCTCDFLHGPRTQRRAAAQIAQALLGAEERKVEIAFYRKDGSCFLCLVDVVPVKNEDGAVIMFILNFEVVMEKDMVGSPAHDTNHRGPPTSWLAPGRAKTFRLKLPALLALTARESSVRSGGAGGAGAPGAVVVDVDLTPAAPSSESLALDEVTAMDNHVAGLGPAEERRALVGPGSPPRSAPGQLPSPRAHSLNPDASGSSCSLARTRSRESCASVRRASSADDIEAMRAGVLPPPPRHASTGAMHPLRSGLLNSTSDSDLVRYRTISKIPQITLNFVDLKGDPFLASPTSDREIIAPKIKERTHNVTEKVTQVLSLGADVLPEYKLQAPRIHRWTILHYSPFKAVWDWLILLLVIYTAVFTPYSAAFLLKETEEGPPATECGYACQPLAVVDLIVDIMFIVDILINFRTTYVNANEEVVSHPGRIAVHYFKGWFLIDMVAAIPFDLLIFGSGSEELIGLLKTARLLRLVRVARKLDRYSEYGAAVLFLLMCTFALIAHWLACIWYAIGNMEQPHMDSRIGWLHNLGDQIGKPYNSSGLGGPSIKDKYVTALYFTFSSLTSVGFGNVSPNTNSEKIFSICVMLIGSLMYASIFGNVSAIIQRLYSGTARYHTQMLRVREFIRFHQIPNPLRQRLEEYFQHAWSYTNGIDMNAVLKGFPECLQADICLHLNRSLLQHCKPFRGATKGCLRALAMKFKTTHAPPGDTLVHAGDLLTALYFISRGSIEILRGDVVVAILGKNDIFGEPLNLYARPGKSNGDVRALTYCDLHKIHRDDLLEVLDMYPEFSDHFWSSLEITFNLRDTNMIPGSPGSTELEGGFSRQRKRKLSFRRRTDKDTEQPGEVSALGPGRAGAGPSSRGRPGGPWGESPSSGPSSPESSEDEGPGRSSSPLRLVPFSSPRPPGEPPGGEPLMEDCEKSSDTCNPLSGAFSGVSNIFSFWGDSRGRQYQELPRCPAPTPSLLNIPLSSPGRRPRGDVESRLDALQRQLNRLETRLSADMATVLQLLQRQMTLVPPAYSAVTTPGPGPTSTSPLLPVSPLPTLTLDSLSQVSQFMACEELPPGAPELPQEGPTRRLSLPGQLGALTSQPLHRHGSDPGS

Cc1csc2nc(N3CCC[C@@H](N)C3)n(Cc3ccccc3C#N)c(=O)c12
IC50 (Dipeptidyl peptidase 4): 1.32 nM
Activity [1]: 376.3 µM
IC50 (Dipeptidyl peptidase 9): > 25 µM
IC50 (Dipeptidyl peptidase 8): > 25 µM

N#Cc1ccccc1Cn1c(N2CCC[C@@H](N)C2)nc2ccsc2c1=O
Cmax [2]: 1230 ng/mL
AUC(0-t) [3]: 1480 ng·h/mL
MRT [4]: 6 h
Activity (Mus musculus [5]): Active
MRT [6]: 6.7 h
Tmax [7]: 2.4 min
Activity (Mus musculus [8]): Active
MRT [9]: 9 h
IC50 (Dipeptidyl peptidase 4): 0.33 nM
AUC (Rattus norvegicus): 0.69 µg·h/mL
clearance [10]: 22.2 mL/min/kg
Activity [1]: 517.4 µM
Cmax [11]: 5750 ng/mL
AUC(0-t) [12]: 11200 ng·h/mL
half-life [13]: 677 min
Cmax [14]: 2070 ng/mL
CL/F [15]: 11.5 mL/min/kg
MRT [16]: 2.7 h
half-life [17]: 420 min
Tmax [18]: 54.6 min
half-life [19]: 354 min
bioavailability [20]: 42.3%
clearance [21]: 116 mL/min/kg
IC50 (Dipeptidyl peptidase 9): > 25 µM
Tmax [22]: 35.4 min
bioavailability [23]: 23.7%
half-life [24]: 608 min
IC50 (Dipeptidyl peptidase 8): > 25 µM
Cmax [25]: 170 ng/mL
AUC(0-t) [26]: 13300 ng·h/mL
Tmax [27]: 6 min

N#Cc1ccccc1Cn1c(N2CCC[C@@H](N)C2)nc2scc(C(F)(F)F)c2c1=O
IC50 (Dipeptidyl peptidase 4): 88.8 nM
IC50 (Dipeptidyl peptidase 9): > 25 µM
IC50 (Dipeptidyl peptidase 8): > 25 µM

N#Cc1ccccc1Cn1c(N2CCC[C@@H](N)C2)nc2sccc2c1=O
IC50 (Dipeptidyl peptidase 4): 0.87 nM
Activity [1]: 484.6 µM
IC50 (Dipeptidyl peptidase 9): > 25 µM
IC50 (Dipeptidyl peptidase 8): > 25 µM

Cc1csc2c(=O)n(Cc3ccccc3C#N)c(N3CCC[C@@H](N)C3)nc12
IC50 (Dipeptidyl peptidase 4): 1.72 nM
Activity [1]: 203.5 µM
IC50 (Dipeptidyl peptidase 9): > 25 µM
IC50 (Dipeptidyl peptidase 8): > 25 µM
